Active and inactive are the calls of the source. The rule behind the calls is not given here.
Experiments:
[1] = target: EZH2/SUZ12/EED complex (Homo sapiens) (UniProt Q15910+O75530+Q15022); experiment: (§1) Inhibition of EZH2 histone methyltransferase activity in EZH2/SUZ12/EED protein complex (unknown origin) using histone H3 peptide/S-adenosylmethionine as substrate after 2 hrs by TR-FRET assay
[2] = target: EZH2/SUZ12/EED complex (Homo sapiens, UniProt O75530+Q15022+Q15910); experiment: as §1
[3] = test system: T98G; experiment: Cytotoxicity against human T98G cells assessed as growth inhibition after 72 hrs by WST-1 assay; format: functional
Outline: (§2)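 Growth inhibition of tumour lines read by WST-1 viability assay. GI50 taken as the half-maximal growth-inhibitory concentration.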

[4] = test system: Daudi; experiment: Cytotoxicity against human Daudi cells assessed as growth inhibition after 72 hrs by WST-1 assay; format: functional; outline: as §2
[5] = Cytotoxicity against human U87MG cells assessed as growth inhibition after 72 hrs by WST-1 assay; format: functional, U-87MG ATCC; settings: U-87 MG; outline: as §2
[6] = Cytotoxicity against human U2932 cells assessed as growth inhibition after 72 hrs by WST-1 assay; format: functional; settings: U2932, 72 h; outline: as §2
[7] = test system: A549; experiment: Cytotoxicity against human A549 cells assessed as growth inhibition after 72 hrs by WST-1 assay; format: functional; settings: A549, 72 h; outline: as §2
[8] = Cytotoxicity against human Pfeiffer cells expressing EZH2 […] mutant assessed as growth inhibition after 72 hrs by WST-1 assay; format: functional; outline: as §2
[9] = test system: PC-3; experiment: Cytotoxicity against human PC3 cells assessed as growth inhibition after 72 hrs by WST-1 assay; format: functional; settings: PC-3, 72 h; outline: as §2
[10] = Cell cycle arrest in human Pfeiffer cells assessed as accumulation at S phase at 2.5 uM after 72 hrs (reference value: 21%); format: functional, cell-based
Outline: (§3)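 Pfeiffer cells (DLBCL carrying EZH2 A677G) exposed 72 h to 1, 2.5 or 5 µM, with untreated control. DNA content histograms are gated as M1 sub-G1, M2 G1, M3 S and M4 G2/M. Values are the percentage of cells in each gate.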

[11] = test system: Pfeiffer; experiment: Induction of apoptosis in human Pfeiffer cells assessed as DNA content at 1 to 5 uM after 72 hrs by DAPI staining-based analysis; format: functional, cell-based; outline: as §3
[12] = Cell cycle arrest in human Pfeiffer cells assessed as accumulation at G1 phase at 2.5 uM after 72 hrs (reference value: 59%); format: functional, cell-based; outline: as §3
[13] = Cell cycle arrest in human Pfeiffer cells assessed as accumulation at G2/M phase at 2.5 uM after 72 hrs (reference value: 10%); format: functional, cell-based; outline: as §3
[14] = target: Histone-lysine N-methyltransferase EZH2 (Homo sapiens) (UniProt Q15910); settings: 3 uM
[15] = test system: Pfeiffer; experiment: Induction of apoptosis in human Pfeiffer cells assessed as increase in cleaved caspase-3 level at 1 to 3 uM after 72 hrs by Western blotting analysis; format: functional, cell-based
Outline: (§4)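 Pfeiffer cells treated 72 h. Lysates analysed by Western blot for apoptosis markers.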

[16] = test system: Pfeiffer; experiment: Induction of apoptosis in human Pfeiffer cells assessed as increase in cleaved caspase-7 level at 1 to 3 uM after 72 hrs by Western blotting analysis; format: functional, cell-based; outline: as §4
[17] = Cell cycle arrest in human Pfeiffer cells assessed as accumulation at G2/M phase at 1 uM after 72 hrs (reference value: 10%); format: functional, cell-based; outline: as §3
[18] = Cell cycle arrest in human Pfeiffer cells assessed as accumulation at sub-G1 phase at 2.5 uM after 72 hrs (reference value: 9%); format: functional, cell-based; outline: as §3
[19] = Cell cycle arrest in human Pfeiffer cells assessed as accumulation at G2/M phase at 5 uM after 72 hrs (reference value: 10%); format: functional, cell-based; outline: as §3
[20] = Cell cycle arrest in human Pfeiffer cells assessed as accumulation at G1 phase at 5 uM after 72 hrs (reference value: 59%); format: functional, cell-based; outline: as §3
[21] = test system: Pfeiffer; experiment: Induction of apoptosis in human Pfeiffer cells assessed as increase in cleaved PARP level at 1 to 3 uM after 72 hrs by Western blotting analysis; format: functional, cell-based; outline: as §4
[22] = Cell cycle arrest in human Pfeiffer cells assessed as accumulation at S phase at 5 uM after 72 hrs (reference value: 21%); format: functional, cell-based; outline: as §3
[23] = Cell cycle arrest in human Pfeiffer cells assessed as accumulation at sub-G1 phase at 5 uM after 72 hrs (reference value: 9%); format: functional, cell-based; outline: as §3
[24] = target: Histone-lysine N-methyltransferase EZH2 (Homo sapiens) (UniProt Q15910); settings: 1 to 3 uM
[25] = Cell cycle arrest in human Pfeiffer cells assessed as accumulation at G1 phase at 1 uM after 72 hrs (reference value: 59%); format: functional, cell-based; outline: as §3
[26] = Inhibition of EZH2 histone methyltransferase […] mutant in EZH2/SUZ12/EED/RbAp46/48 protein complex (unknown origin) using histone H3 peptide/S-adenosylmethionine as substrate after 2 hrs by Lineweaver-Burk plot analysis; parameters: species or system Homo sapiens
Outline: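 EZH2 A677G mutant activity measured with inhibitor at 0, 0.625, 1.25 and 2.5 µM. Inhibition mode analysed by Lineweaver–Burk plot.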

[27] = target: EZH2/SUZ12/EED/RBBP7/RBBP4; experiment: Competitive inhibition of EZH2 histone methyltransferase activity in EZH2/SUZ12/EED/RbAp46/48 (unknown origin) using histone H3 peptide/varying concentration of S-adenosylmethionine as substrate after 2 hrs by Lineweaver-Burk plot analysis; format: protein-complex assay, Homo sapiens
Outline: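 PRC2 complex (EZH2, EED, SUZ12, RbAp46/48) as enzyme. Histone H3 peptide fixed at 150 nM, SAM varied. Inhibitor at 0, 0.625, 1.25 and 2.5 µM.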

[28] = Cell cycle arrest in human Pfeiffer cells assessed as accumulation at S phase at 1 uM after 72 hrs (reference value: 21%); format: functional, cell-based; outline: as §3
[29] = target: Histone-lysine N-methyltransferase EZH2 (Homo sapiens) (UniProt Q15910); settings: 3 uM; remark: listed apart in the source
[30] = Cell cycle arrest in human Pfeiffer cells assessed as accumulation at sub-G1 phase at 1 uM after 72 hrs (reference value: 9%); format: functional, cell-based; outline: as §3

Chain of EZH2/SUZ12/EED complex (Q15910 whole entry): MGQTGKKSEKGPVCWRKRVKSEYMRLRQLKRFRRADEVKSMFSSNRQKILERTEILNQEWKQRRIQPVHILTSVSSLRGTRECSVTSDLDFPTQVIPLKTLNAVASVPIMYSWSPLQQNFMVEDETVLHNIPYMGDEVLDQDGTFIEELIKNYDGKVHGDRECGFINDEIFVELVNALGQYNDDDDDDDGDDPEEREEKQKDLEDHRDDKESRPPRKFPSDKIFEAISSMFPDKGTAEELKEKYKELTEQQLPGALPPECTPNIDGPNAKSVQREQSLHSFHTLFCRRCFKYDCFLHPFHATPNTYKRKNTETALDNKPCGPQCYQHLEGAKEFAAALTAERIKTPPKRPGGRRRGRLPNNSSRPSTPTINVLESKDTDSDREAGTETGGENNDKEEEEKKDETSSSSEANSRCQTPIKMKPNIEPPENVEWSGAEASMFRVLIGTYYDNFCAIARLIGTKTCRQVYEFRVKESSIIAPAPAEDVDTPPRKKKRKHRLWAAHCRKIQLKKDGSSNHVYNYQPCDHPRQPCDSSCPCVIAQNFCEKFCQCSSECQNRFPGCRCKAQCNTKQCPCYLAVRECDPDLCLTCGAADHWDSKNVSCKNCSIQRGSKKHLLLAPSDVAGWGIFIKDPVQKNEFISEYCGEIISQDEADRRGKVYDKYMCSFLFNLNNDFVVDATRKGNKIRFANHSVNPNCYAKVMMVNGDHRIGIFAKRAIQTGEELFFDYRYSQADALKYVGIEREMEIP
Chain of EZH2/SUZ12/EED complex (O75530 whole entry): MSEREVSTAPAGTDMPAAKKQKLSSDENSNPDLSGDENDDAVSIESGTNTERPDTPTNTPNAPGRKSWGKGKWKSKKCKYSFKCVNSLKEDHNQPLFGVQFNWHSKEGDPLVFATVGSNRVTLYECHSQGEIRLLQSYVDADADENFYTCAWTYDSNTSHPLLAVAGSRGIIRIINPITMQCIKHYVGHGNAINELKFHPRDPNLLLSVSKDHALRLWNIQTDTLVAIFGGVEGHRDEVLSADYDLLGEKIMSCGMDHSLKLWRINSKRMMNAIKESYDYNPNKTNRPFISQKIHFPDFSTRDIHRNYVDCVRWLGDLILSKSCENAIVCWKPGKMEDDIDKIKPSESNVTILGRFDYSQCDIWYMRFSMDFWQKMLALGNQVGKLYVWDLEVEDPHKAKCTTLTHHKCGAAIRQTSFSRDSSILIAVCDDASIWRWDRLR
Chain of EZH2/SUZ12/EED complex (Q15022 whole entry): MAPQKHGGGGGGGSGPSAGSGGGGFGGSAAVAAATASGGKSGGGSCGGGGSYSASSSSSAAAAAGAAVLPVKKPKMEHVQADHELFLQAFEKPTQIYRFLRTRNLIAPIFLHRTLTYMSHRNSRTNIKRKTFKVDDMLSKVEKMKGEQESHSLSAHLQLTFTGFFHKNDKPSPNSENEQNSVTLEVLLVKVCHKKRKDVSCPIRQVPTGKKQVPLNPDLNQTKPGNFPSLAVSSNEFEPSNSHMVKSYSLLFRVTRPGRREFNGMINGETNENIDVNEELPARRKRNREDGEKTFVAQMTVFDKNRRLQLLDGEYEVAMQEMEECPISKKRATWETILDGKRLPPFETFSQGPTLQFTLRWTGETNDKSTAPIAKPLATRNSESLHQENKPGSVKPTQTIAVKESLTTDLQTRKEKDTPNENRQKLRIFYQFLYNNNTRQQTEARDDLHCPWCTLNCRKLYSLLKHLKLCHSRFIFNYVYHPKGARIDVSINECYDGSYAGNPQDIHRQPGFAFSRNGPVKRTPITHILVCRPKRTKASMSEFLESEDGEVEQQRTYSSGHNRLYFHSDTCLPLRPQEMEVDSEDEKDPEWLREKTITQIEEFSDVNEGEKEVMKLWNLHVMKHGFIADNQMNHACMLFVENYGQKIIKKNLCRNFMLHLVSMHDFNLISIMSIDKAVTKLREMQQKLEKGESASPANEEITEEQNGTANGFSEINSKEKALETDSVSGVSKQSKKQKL
Chain of Histone-lysine N-methyltransferase EZH2 (Homo sapiens) (Q15910 whole entry, looked up): as the sequence (Q15910 whole entry) above
Chain of EZH2/SUZ12/EED complex (Homo sapiens) (O75530 2-441 partner limits assumed): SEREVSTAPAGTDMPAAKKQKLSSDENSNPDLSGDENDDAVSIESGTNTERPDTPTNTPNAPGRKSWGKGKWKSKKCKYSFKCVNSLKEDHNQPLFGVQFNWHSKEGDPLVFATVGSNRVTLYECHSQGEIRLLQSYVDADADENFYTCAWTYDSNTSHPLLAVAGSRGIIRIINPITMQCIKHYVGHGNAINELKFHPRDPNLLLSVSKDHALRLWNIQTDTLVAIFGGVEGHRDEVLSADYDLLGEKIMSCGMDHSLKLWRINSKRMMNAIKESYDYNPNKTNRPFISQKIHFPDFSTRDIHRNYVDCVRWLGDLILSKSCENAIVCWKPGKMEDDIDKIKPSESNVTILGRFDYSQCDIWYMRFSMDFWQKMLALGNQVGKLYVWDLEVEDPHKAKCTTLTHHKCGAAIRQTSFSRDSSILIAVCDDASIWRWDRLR
Chain of EZH2/SUZ12/EED complex (Homo sapiens) (Q15022 whole entry partner): as the sequence (Q15022 whole entry) above
Chain of EZH2/SUZ12/EED complex (Homo sapiens) (Q15910 whole entry): as the sequence (Q15910 whole entry) above

For Cc1coc2c1C(=O)C(=O)c1c-2ccc2c1CC[C@H](O)[C@]2(C)O, the inhibition [1] was “Dose-dependent effect” and the IC50 [2] was 0.52 µM.
With COC(=O)[C@@]1(C)CCCc2c1ccc1c2C(=O)C(=O)c2c(C)coc2-1 [METHYL TANSHINONATE] the inhibition [1] was “Dose-dependent effect” and the IC50 [2] was 9.6 µM.
For Cc1coc2c1C(=O)C(=O)c1c-2ccc2c(C)cccc12 [TANSHINONE I], the inhibition [1] was “Dose-dependent effect” and the IC50 [2] was 8.9 µM.
With Cc1coc2c1C(=O)C(=O)c1c-2ccc2c1CCCC2(C)C [TANSHINONE IIA] the inhibition [1] was “Dose-dependent effect” and the IC50 [2] was 28.1 µM.
Work on CC[C@H](C)n1cc(C)c2c(C(=O)NCc3c(C)cc(C)[nH]c3=O)cc(-c3ccc(N4CCNCC4)nc3)cc21 [GSK2816126] yielded a GI50 [3] of 12.6 µM, a GI50 [4] of 11.2 µM and a GI50 [5] of 28.5 µM. For the same compound, the GI50 [6] was 6.7 µM, the GI50 [7] was 18.7 µM and the GI50 [8] was 0.18 µM. The GI50 [9] was 9.4 µM.
For Cc1coc2c1C(=O)C(=O)c1c-2ccc2c1CCCC2(C)CO (configuration not stated) [TANSHINONE IIB], the inhibition [1] was “Dose-dependent effect” and the IC50 [2] was 4.8 µM.
In the case of Cc1coc2c1C(=O)C(=O)c1c-2ccc2c1CC[C@@H](O)[C@]2(C)O, the inhibition [1] is reported as “Dose-dependent effect”, the IC50 [2] is reported as 0.55 µM and the Activity [10] is reported as 24%. The Activity [11] was “Active”, the Activity [12] was 51% and the Activity [13] was 11%. The GI50 [3] was 6 µM, the inhibition [14] was 50% and the GI50 [4] was 10.6 µM. The Activity [15] was “Active”, the Activity [16] was “Active” and the GI50 [5] was 5.7 µM. For the same compound, the GI50 [6] was 9.5 µM, the Activity [17] was 11% and the GI50 [7] was 4.2 µM. It also gave an Activity [18] of 13%, an Activity [19] of 7% and an Activity [20] of 41%. The Activity [21] was “Active”, the Activity [22] was 29% and the Activity [23] was 21%. The inhibition [24] was “Active”, the GI50 [8] was 1.5 µM and the Activity [25] was 58%. The Ki [26] was 0.176 µM, the Ki [27] was 0.194 µM and the Activity [28] was 20%. The GI50 [9] was 4 µM, the inhibition [29] was 50% and the Activity [30] was 11%.
